Active and inactive are the calls of the source. No cut-off for these calls is given here.
Tests used:
[1] = target: T1, Polyunsaturated fatty acid 5-lipoxygenase (Homo sapiens) (UniProt P09917); experiment: Inhibition of human 5-LOX expressed in Escherichia coli BL21-DE3 of assessed as reduction in H2DCFDA oxidation at 100 uM using arachidonic acid substrate incubated for 5 mins by fluorescence spectrophotometry
T1 sequence (whole entry): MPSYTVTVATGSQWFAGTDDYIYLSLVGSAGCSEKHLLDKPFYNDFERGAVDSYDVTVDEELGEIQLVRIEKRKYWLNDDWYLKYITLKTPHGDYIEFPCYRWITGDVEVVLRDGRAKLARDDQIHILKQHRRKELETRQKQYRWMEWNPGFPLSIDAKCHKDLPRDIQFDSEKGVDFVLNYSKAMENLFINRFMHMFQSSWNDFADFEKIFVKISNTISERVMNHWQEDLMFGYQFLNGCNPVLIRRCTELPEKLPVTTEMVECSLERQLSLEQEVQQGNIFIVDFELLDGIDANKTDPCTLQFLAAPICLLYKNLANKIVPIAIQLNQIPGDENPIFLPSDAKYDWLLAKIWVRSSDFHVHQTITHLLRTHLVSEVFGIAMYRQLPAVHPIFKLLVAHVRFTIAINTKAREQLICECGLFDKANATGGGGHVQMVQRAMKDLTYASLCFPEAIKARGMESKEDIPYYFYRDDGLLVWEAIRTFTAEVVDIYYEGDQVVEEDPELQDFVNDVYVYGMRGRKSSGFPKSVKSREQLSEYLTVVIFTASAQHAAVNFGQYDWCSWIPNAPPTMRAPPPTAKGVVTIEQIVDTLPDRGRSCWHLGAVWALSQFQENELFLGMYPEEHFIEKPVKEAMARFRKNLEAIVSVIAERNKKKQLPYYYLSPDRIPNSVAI
Procedure, shortened: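 Human 5-LOX activity followed as AA-driven oxidation of H2DCFDA to fluorescent dichlorofluorescein (ex 500/em 520 nm), recorded for 5 min. Compound handled as in the 15-LOX assay.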

[2] = target: T2, Polyunsaturated fatty acid lipoxygenase ALOX15 (Homo sapiens) (UniProt P16050); experiment: Activation of 15-LOX in human whole blood assessed as reduction in 5-HETE production at 100 uM pre-incubated for 20 mins before stimulation with LPS and A23187 for 120 mins in presence of 2 uM […] inhibitor Zileuton by LC-MS/MS method; format: tissue-based
T2 sequence (whole entry): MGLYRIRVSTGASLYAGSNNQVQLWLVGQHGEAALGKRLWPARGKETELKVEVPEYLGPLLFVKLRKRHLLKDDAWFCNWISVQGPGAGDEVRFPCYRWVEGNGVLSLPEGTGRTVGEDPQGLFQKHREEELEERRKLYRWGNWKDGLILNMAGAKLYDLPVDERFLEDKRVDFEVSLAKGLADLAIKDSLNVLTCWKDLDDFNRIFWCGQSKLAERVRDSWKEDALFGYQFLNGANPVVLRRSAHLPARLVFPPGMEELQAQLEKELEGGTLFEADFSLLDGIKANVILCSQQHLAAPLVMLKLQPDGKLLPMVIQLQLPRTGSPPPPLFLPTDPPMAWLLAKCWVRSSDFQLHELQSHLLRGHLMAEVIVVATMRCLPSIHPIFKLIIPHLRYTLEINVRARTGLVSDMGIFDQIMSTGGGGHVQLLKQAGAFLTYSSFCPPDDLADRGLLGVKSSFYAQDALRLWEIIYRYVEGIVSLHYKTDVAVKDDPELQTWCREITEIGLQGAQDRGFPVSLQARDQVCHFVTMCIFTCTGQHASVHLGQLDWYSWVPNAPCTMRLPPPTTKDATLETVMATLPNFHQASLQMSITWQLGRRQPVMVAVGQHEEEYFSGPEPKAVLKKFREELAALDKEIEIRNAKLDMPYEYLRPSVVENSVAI
Procedure, shortened: (§1)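 Human blood preincubated 20 min at 37 °C with DMSO vehicle or compound in DMSO. LPS added at 100 μg/mL for 24 h at 37 °C, then A23187 at 20 μg/mL final. Samples frozen in liquid nitrogen at time points, lysed by freeze–thaw, with PGB2 internal standard. Analysed by C18 LC-MRM MS, negative ion. Change = control-normalized concentration minus 1, ×100%; 120 min value from AUC.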

Blood = experiment: Reduction in TXB2 in production in human whole blood at 100 uM pre-incubated for 20 mins before stimulation with LPS and A23187 for 120 mins by LC-MS/MS method; format: functional; design: scale not given: the % may be the effect or the level left; procedure, shortened: as §1
[3] = target: T2, Polyunsaturated fatty acid lipoxygenase ALOX15 (Homo sapiens); experiment: Activation of 15-LOX in human PMN assessed as 5-HETE production at 6.2 to 40 uM pre-incubated for 15 mins before A23187, Ca2+ and Mg2+ stimulation for 1 hr by LC-MS method
Procedure, shortened: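 PMNs preincubated 15 min at 37 °C with compound or vehicle, then stimulated 1 h at 37 °C with 10 μM A23187 plus 2 mM Ca2+ and 2 mM Mg2+. Reactions stopped with cold methanol. Eicosanoids quantified by LC-MS.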

[4] = target: T2, Polyunsaturated fatty acid lipoxygenase ALOX15 (Homo sapiens); experiment: Activation of 15-LOX in human whole blood assessed as reduction in LTB4 production at 100 uM pre-incubated for 20 mins before stimulation with LPS and A23187 for 120 mins in presence of 2 uM […] inhibitor Zileuton by LC-MS/MS method; format: tissue-based; procedure, shortened: as §1
[5] = target: T3, Polyunsaturated fatty acid lipoxygenase ALOX15 (Homo sapiens, UniProt P16050); experiment: Activation of wild-type His6-tagged human 15-LOX expressed in Escherichia coli Rosetta DE3 assessed as 15-HpETE formation pre-incubated for 1 min before arachidonic acid substrate addition by cell free assay
T3 sequence (P16050 whole entry): T2 sequence (whole entry)

[6] = target: T3, Polyunsaturated fatty acid lipoxygenase ALOX15; experiment: Binding affinity to wild-type His6-tagged human 15-LOX expressed in Escherichia coli Rosetta DE3 by SPR assay
Procedure, shortened: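 15-LOX amine-coupled to a CM5 chip at 800 RU, 25 °C, in PBS-P pH 7.4. Compound concentrations in 5% DMSO injected serially; regenerated by buffer washing. KD from Hill fit of response units.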

[7] = target: T2, Polyunsaturated fatty acid lipoxygenase ALOX15 (Homo sapiens); experiment: Activation of 15-LOX in human whole blood assessed as increase in 15-HETE production at 100 uM pre-incubated for 20 mins before stimulation with LPS and A23187 for 120 mins in presence of 2 uM […] inhibitor Zileuton by LC-MS/MS method; format: tissue-based; procedure, shortened: as §1
[8] = target: T2, Polyunsaturated fatty acid lipoxygenase ALOX15 (Homo sapiens); experiment: Activation of 15-LOX in human whole blood assessed as 13-HODE production at 100 uM pre-incubated for 20 mins before stimulation with LPS and A23187 for 120 mins in presence of 2 uM 5-LOX inhibitor Zileuton by LC-MS/MS method; format: tissue-based; procedure, shortened: as §1
[9] = target: T2, Polyunsaturated fatty acid lipoxygenase ALOX15 (Homo sapiens); experiment: Activation of 15-LOX in human whole blood assessed as 15-HETE production at 100 uM pre-incubated for 20 mins before stimulation with LPS and A23187 for 120 mins in presence of 2 uM 5-LOX inhibitor Zileuton by LC-MS/MS method; format: tissue-based; procedure, shortened: as §1

inhibition [1]: < 5%
Activity [2]: Active
Activity [3]: Active
Activity [4]: Active
AC50 [5]: 6.8 µM
Kd [6]: 3.9 µM
Activity [7]: Active
Activity [8]: 67%
Activity [9]: 36%
Compound: CN1CCN(CC(=O)N2N=C3/C(=C/c4ccccc4)CCCC3C2c2ccccc2)CC1 (stereo not given)
Activity (Blood): 27%
